{"data": "Assay results gathered from unrelated publications", "HTR2C": "5-hydroxytryptamine receptor 2C (HTR2C, Homo sapiens, UniProt P28335)", "BDKRB2": "B2 bradykinin receptor (BDKRB2, Homo sapiens, UniProt P30411)", "Tmem97": "Sigma intracellular receptor 2 (Tmem97, Rattus norvegicus, UniProt Q5U3Y7)", "Trypanothione synthetase": "Trypanothione synthetase (Trypanosoma cruzi, UniProt Q9GT49)", "EAPA": "Endothiapepsin (EAPA, Cryphonectria parasitica, UniProt P11838)", "note": "Lines come from different studies, so protocols differ."}
{"Compound": "C#CCOCCOCCOc1ccc2c3c1C1CCCC1N3CCNC2 (racemic)", "target": "HTR2C", "assay": "ligand displacement, radioligand", "conditions": "10 µM", "inhibition [%]": 100}
{"Compound": "CCN(Cc1ccccc1C(F)(F)F)C(=O)C1CCN(S(=O)(=O)c2ccc3[nH]ncc3c2)CC1", "target": "BDKRB2", "assay": "ligand displacement, radioligand", "conditions": "10 µM", "inhibition [%]": 11}
{"Compound": "COc1ccc(CCC(C)N2CCc3cc(OC)c(OC)cc3C2)cc1 (stereo not shown)", "target": "Tmem97", "assay": "ligand displacement, radioligand", "conditions": "0.1 µM", "inhibition [%]": 98}
{"Compound": "O=C1N=C(N2CCCCN2)S/C1=C\\c1ccc(F)cc1O", "target": "Melatonin receptor type 1A (MTNR1A, Homo sapiens, UniProt P48039)", "assay": "ligand displacement, radioligand", "conditions": "10 µM", "inhibition [%]": "< 10"}
{"Compound": "COc1cc(NC(C)=O)c(Cl)cc1C(=O)Nc1nccs1", "target": "BDKRB2", "assay": "cell-free assay", "conditions": "10 µM", "inhibition [%]": -21.3}
{"Compound": "N#Cc1cc(Cn2c(N3CCCC3)nc3ccccc32)ccc1F", "target": "HTR2C", "assay": "ligand displacement, radioligand", "conditions": "10 µM", "inhibition [%]": 14.4}
{"Compound": "CN(Cc1ccc(NC(=O)C2=Cc3cc(-c4ccc(OCCCCCF)cc4)ccc3CCC2)cc1)C1CCOCC1", "target": "Tmem97", "assay": "ligand displacement, radioligand", "conditions": "10 µM", "inhibition [%]": 7}
{"Compound": "O=C(CN1C(=O)Cc2c([nH]c3ccc(Br)cc23)-c2ccc(Cl)cc21)N1CCCCC1", "target": "Trypanothione synthetase", "assay": "enzyme activity, inhibitor, absorbance", "conditions": "30 µM", "inhibition [%]": 7.1}
{"Compound": "O=C(COc1ccc(Cl)cc1Cl)N/N=C/c1c[nH]c2ccccc12", "target": "1-deoxy-D-xylulose-5-phosphate synthase (dxs, Deinococcus radiodurans, UniProt Q9RUB5)", "assay": "enzyme activity, inhibitor", "conditions": "200 µM", "inhibition [%]": 45.3}
{"Compound": "NNC(=O)CN1C(=O)Cc2c([nH]c3ccc(Br)cc23)-c2ccc(Cl)cc21", "target": "Trypanothione synthetase", "assay": "enzyme activity, inhibitor, absorbance", "conditions": "30 µM", "inhibition [%]": 10.1}
{"Compound": "O=C(c1ccc(F)cc1)N(Cc1ccccc1)C1CCCCC1", "target": "Substance-P receptor (TACR1, Homo sapiens, UniProt P25103)", "assay": "cell-free assay", "conditions": "10 µM", "inhibition [%]": 20}
{"Compound": "NNC(COCc1ccccc1)c1nnnn1CC(=O)NCc1cccs1 (stereo not shown)", "target": "EAPA", "assay": "enzyme activity, inhibitor", "conditions": "200 µM", "inhibition [%]": 51.9}
{"Compound": "CNC(=O)[C@@]12C[C@@H]1[C@@H](n1cnc3c(NC)nc(C#Cc4ccc(Cl)s4)nc31)[C@H](O)[C@@H]2O", "target": "Tmem97", "assay": "ligand displacement, radioligand", "conditions": "10 µM", "inhibition [%]": "60 to 70"}
{"Compound": "Oc1cccc(Nc2nc(-c3ccc(F)cc3F)cs2)c1", "target": "BDKRB2", "assay": "cell-free assay", "conditions": "10 µM", "inhibition [%]": -68.7}
{"Compound": "O=C(CN1C(=O)Cc2c([nH]c3ccc(Br)cc23)-c2ccc(Cl)cc21)NCCN1CCNCC1", "target": "Trypanothione synthetase", "assay": "enzyme activity, inhibitor, absorbance", "conditions": "30 µM", "inhibition [%]": 7.9}
{"Compound": "CCCCCC(NN)c1nnnn1Cc1ccc2c(c1)OCCO2 (stereo not shown)", "target": "EAPA", "assay": "enzyme activity, inhibitor", "conditions": "200 µM", "inhibition [%]": 48.2}
{"Compound": "CCN(CC)C(=O)CN1C(=O)Cc2c([nH]c3ccc(Br)cc23)-c2ccc(Cl)cc21", "target": "Trypanothione synthetase", "assay": "enzyme activity, inhibitor, absorbance", "conditions": "30 µM", "inhibition [%]": 7.8}
{"Compound": "NNC(CCc1ccccc1)c1nnnn1Cc1ccc2c(c1)OCO2 (stereo not shown)", "target": "EAPA", "assay": "enzyme activity, inhibitor", "conditions": "200 µM", "inhibition [%]": 36.3}
{"Compound": "O=C(CN1C(=O)Cc2c([nH]c3ccc(Br)cc23)-c2ccc(Cl)cc21)NC1=NCCS1", "target": "Trypanothione synthetase", "assay": "enzyme activity, inhibitor, absorbance", "conditions": "30 µM", "inhibition [%]": 16}
{"Compound": "O=C(O)c1ccccn1", "target": "Stromelysin-1 (MMP3, Homo sapiens, UniProt P08254)", "assay": "enzyme activity, inhibitor", "conditions": "1 mM, pH 6", "inhibition [%]": "> 80"}
{"Compound": "COC(=O)CN1C(=O)Cc2c([nH]c3ccc(Br)cc23)-c2ccc(Cl)cc21", "target": "Trypanothione synthetase", "assay": "enzyme activity, inhibitor, absorbance", "conditions": "30 µM", "inhibition [%]": 37.4}
{"Compound": "CN1CC(Oc2cnc(C#N)cc2-c2ccn3nc(NC(=O)C4CC4)cc3c2)C1", "target": "MAPK/MAK/MRK overlapping kinase (MOK, Homo sapiens, UniProt Q9UQ07)", "assay": "enzyme activity, inhibitor", "conditions": "1 µM", "inhibition [%]": 15}
